Experimental data as given in PMC8719016 (iScience, 2021).
Peptide text beside a SMILES is read from it.

What was measured:
[1] = tested on: A. baumannii AB5075 knockout or overexpression strains; experiment: MIC against knockout or overexpression strains of upregulated genes; type: cell-based, Acinetobacter baumannii; conditions: all the upregulated genes tested (Table S1: fold change MIC 1 for each)
Method in brief: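 Genes for overexpression are cloned via EcoRI/SalI into pMMBEH67 TetR, electroporated into AB5075 and selected on LB with 10 µg/mL tetracycline. […] The MIC is the lowest concentration with no visible growth, by eye, median of triplicates.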

A. baumannii AB5075 = experiment: Isolation of resistant mutants by subinhibitory serial passage; type: cell-based, Acinetobacter baumannii; conditions: subinhibitory serial passage in liquid media over two weeks
[2] = tested on: E. coli KS272, HM130 and HM130 with trypsin protease; experiment: MBC with and without protease activity; type: cell-based, Escherichia coli; conditions: KS272, HM130, HM130 with 160 ng/mL trypsin protease, MH media
Method in brief: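 E. coli KS272 (parent) and HM130 (cell envelope proteases deleted) are grown overnight at 37°C. Trypsin, where used, is added to the diluted cells at twice the final concentration. Test compound is taken from 256 µg/mL through 2-fold serial dilutions in triplicate, 5 × 10^5 cells/mL final, for 18–24 h at 37°C.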

human red blood cells [3] = experiment: Hemolysis; type: cell-based; conditions: 2-fold serial dilutions, compared with 1% Triton X-100 (100%); n = 3
[4] = MBC of β-AMPs with and without 40% human serum; type: cell-based; conditions: MH vs MH with 40% human serum; strain not given
Method in brief: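 Broth microdilution is run in MH with or without human serum, which is added to the cell suspension at twice the final level. Test compound is taken from 256 µg/mL through 2-fold serial dilutions in triplicate, with 5 × 10^5 cells/mL final, for 18–24 h at 37°C. 5 µL per well is plated on LB agar for 18 h at 37°C. MBC is the lowest concentration with zero growth, median of triplicates.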

human red blood cells [5] = conditions: ref Edwards et al., 2016; cited from earlier work
Solubility in water = type: physicochemical; conditions: lyophilized peptides resuspended in water at 10 mg/mL

## CC[C@H](C)[C@H](NC(=O)[C@H](CCCCN)NC(=O)[C@@H](NC(=O)[C@H](CC(N)=O)NC(=O)[C@H](C)NC(=O)[C@H](CCCNC(=N)N)NC(=O)[C@H](CCCNC(=N)N)NC(=O)[C@H](CC(N)=O)NC(=O)[C@H](CCCNC(=N)N)NC(=O)[C@H](CCCNC(=N)N)NC(=O)[C@H](C)NC(=O)[C@@H](NC(=O)[C@H](CO)NC(=O)[C@@H](NC(=O)[C@@H](NC(=O)[C@H](CS)NC(=O)[C@H](CCCCN)NC(=O)[C@@H](N)CCCNC(=N)N)C(C)C)[C@@H](C)CC)C(C)C)[C@@H](C)CC)C(=O)N[C@@H](CC(C)C)C(=O)N[C@@H](CS)C(=O)N[C@@H](CC(N)=O)C(N)=O [Symbah-1] (H-RKCVISVARRNRRANIKILCN-NH2; N-terminus assumed)
[1]
  Effect of gene knockout or overexpression on MIC: no clear effect on MIC
A. baumannii AB5075
  Isolation of resistant mutants: no isolates with improved resistance
[2]
  Change of MBC under each of the conditions tested: ≤ 2 fold
Human red blood cells [3]
  Percent hemolysis of serial dilutions: very low hemolysis relative to protegrin-1 and tachyplesin-1
[4]
  Loss of activity (MBC) when 40% human serum was added: 8 fold

## GSKKPVPIIYCNRRTGKCQRM (disulfide) [Thanatin]
Human red blood cells [5]
  Hemolysis previously reported: very low hemolysis

## RGGRLCYCRRRFCVCVGR--- (bicyclic or more) [protegrin-1, reference compound]
[4]
  Loss of activity (MBC) when 40% human serum was added: no change

## RKCVILCAR-NRRA-CVILCR [SBH-19]
Solubility in water
  Solubility in water: insoluble in water
